ChEMBL document CHEMBL4270671, “Pathway-Based Drug Repositioning for Cancers: Computational Prediction and Experimental Validation” (J Med Chem, 2018)
Activity calls are given as the source filed them. The calls are words filed in the database; no cut-off is given here.

Columns and labels:
[1] = test system: A549; assay: Induction of apoptosis in human A549 cells assessed as increase in caspase 3/7 activity after 6 hrs by caspase glo 3/7 assay; type: functional, cell-based
In short: (§1)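 A single multiplexed triplex kit read cell viability, cytotoxicity and apoptosis, with caspase-3/7 activity as the apoptosis marker. Compounds were tested over a range of concentrations on cancer lines and normal epithelial Het-1A cells, with DMSO as the vehicle control. Read-outs were compared against the DMSO wells.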

[2] = test system: Caco-2; assay: Induction of apoptosis in human Caco2 cells assessed as increase in caspase 3/7 activity after 6 hrs by caspase glo 3/7 assay; type: functional, cell-based; in short: as §1
[3] = test system: ASPC1; assay: Induction of apoptosis in human AsPC1 cells assessed as increase in caspase 3/7 activity after 6 hrs by caspase glo 3/7 assay; type: functional, cell-based; in short: as §1
[4] = test system: PC-3; assay: Induction of apoptosis in human PC3 cells assessed as increase in caspase 3/7 activity after 6 hrs by caspase glo 3/7 assay; type: functional, cell-based; in short: as §1
[5] = test system: HET-1A; assay: Reduction in viability of human HET-1A cells after 6 hrs by fluorescence assay; type: cell-based; in short: as §1
[6] = test system: A549; assay: Reduction in viability of human A549 cells after 6 hrs by fluorescence assay; type: functional, cell-based; in short: as §1
[7] = test system: Caco-2; assay: Reduction in viability of human Caco2 cells after 6 hrs by fluorescence assay; type: functional, cell-based; in short: as §1
[8] = test system: ASPC1; assay: Reduction in viability of human AsPC1 cells after 6 hrs by fluorescence assay; type: functional, cell-based; in short: as §1
[9] = test system: PC-3; assay: Reduction in viability of human PC3 cells after 6 hrs by fluorescence assay; type: functional, cell-based; in short: as §1
[10] = test system: HET-1A; assay: Induction of apoptosis in human HET-1A cells assessed as increase in caspase 3/7 activity after 6 hrs by caspase glo 3/7 assay; type: cell-based; in short: as §1
[11] = test system: HET-1A; assay: Cytotoxicity against human HET-1A cells after 6 hrs by fluorescence assay; type: cell-based; in short: as §1
[12] = test system: A549; assay: Cytotoxicity against human A549 cells after 6 hrs by fluorescence assay; type: functional, cell-based; in short: as §1
[13] = test system: Caco-2; assay: Cytotoxicity against human Caco2 cells after 6 hrs by fluorescence assay; type: functional, cell-based; in short: as §1
[14] = test system: ASPC1; assay: Cytotoxicity against human AsPC1 cells after 6 hrs by fluorescence assay; type: functional, cell-based; in short: as §1
[15] = test system: PC-3; assay: Cytotoxicity against human PC3 cells after 6 hrs by fluorescence assay; type: functional, cell-based; in short: as §1

How did the Activity [1] turn out when CC(=O)Oc1ccccc1C(=O)Nc1ncc([N+](=O)[O-])s1 was run?
Its Activity is “inactive”.

And the Activity [2]?
The Activity was “inactive”.

And the Activity [3]?
Its Activity is “inactive”.

And the Activity [4]?
The Activity was “inactive”.

What does the source list for O=C(Nc1ccc([N+](=O)[O-])cc1Cl)c1cc(Cl)ccc1O [NICLOSAMIDE]?
Activity [5]: Dose-dependent effect; Activity [6]: Dose-dependent effect; Activity [7]: Dose-dependent effect; Activity [8]: Dose-dependent effect; Activity [9]: Dose-dependent effect; Activity [1]: Active; Activity [2]: Active; Activity [3]: Active; Activity [4]: Dose-dependent effect

How did the Activity [5] turn out when COC(=O)C1=C(C)NC(C)=C(C(=O)OCCN(C)Cc2ccccc2)C1c1cccc([N+](=O)[O-])c1 (stereo unspecified) [NICARDIPINE] was run?
The Activity was “Dose-dependent effect”.

And the Activity [6]?
The Activity was “Dose-dependent effect”.

And the Activity [7]?
The Activity was “Dose-dependent effect”.

What about the Activity [8] of the same compound?
Its Activity is “Dose-dependent effect”.

What about the Activity [9] of the same compound?
Its Activity is “Dose-dependent effect”.

And the Activity [10]?
The Activity was “Dose-dependent effect”.

And the Activity [2]?
The Activity was “Dose-dependent effect”.

And the Activity [4]?
Its Activity is “Dose-dependent effect”.

What about the Activity [11] of the same compound?
The Activity was “Dose-dependent effect”.

What about the Activity [12] of the same compound?
Its Activity is “Dose-dependent effect”.

What about the Activity [13] of the same compound?
The Activity was “Dose-dependent effect”.

What about the Activity [14] of the same compound?
The Activity was “Dose-dependent effect”.

And the Activity [15]?
The Activity was “Dose-dependent effect”.

With CN1[C@@H]2CCC[C@H]1CC(NC(=O)c1nn(C)c3ccccc13)C2 (stereo partly specified) as the compound, how does the Activity [5] read?
Its Activity is “Toxic”.

And the Activity [6]?
Its Activity is “inactive”.

And the Activity [7]?
Its Activity is “inactive”.

And the Activity [8]?
Its Activity is “inactive”.

And the Activity [9]?
Its Activity is “inactive”.

CN(C)CCCN1c2ccccc2Sc2ccccc21 [PROMAZINE] was tested. Which Activity [5] did it give?
Its Activity is “Dose-dependent effect”.

What about the Activity [6] of the same compound?
The Activity was “Dose-dependent effect”.

What about the Activity [7] of the same compound?
Its Activity is “Dose-dependent effect”.

And the Activity [8]?
Its Activity is “Dose-dependent effect”.

And the Activity [9]?
The Activity was “Dose-dependent effect”.

And the Activity [10]?
Its Activity is “Dose-dependent effect”.

And the Activity [1]?
The Activity was “Dose-dependent effect”.

And the Activity [2]?
Its Activity is “Dose-dependent effect”.

And the Activity [3]?
Its Activity is “Active”.

And the Activity [4]?
Its Activity is “Dose-dependent effect”.

What about the Activity [11] of the same compound?
The Activity was “Dose-dependent effect”.

What about the Activity [12] of the same compound?
The Activity was “Dose-dependent effect”.

What about the Activity [13] of the same compound?
Its Activity is “Dose-dependent effect”.

What about the Activity [14] of the same compound?
The Activity was “Dose-dependent effect”.

And the Activity [15]?
The Activity was “Dose-dependent effect”.

With OC1(c2ccc(Cl)c(C(F)(F)F)c2)CCN(CCCC(c2ccc(F)cc2)c2ccc(F)cc2)CC1 [PENFLURIDOL] as the compound, how does the Activity [5] read?
Its Activity is “Dose-dependent effect”.

And the Activity [6]?
Its Activity is “Dose-dependent effect”.

And the Activity [7]?
Its Activity is “Dose-dependent effect”.

And the Activity [8]?
The Activity was “Dose-dependent effect”.

And the Activity [9]?
The Activity was “Dose-dependent effect”.

And the Activity [10]?
Its Activity is “Dose-dependent effect”.

And the Activity [1]?
Its Activity is “Dose-dependent effect”.

And the Activity [2]?
Its Activity is “Dose-dependent effect”.

And the Activity [3]?
The Activity was “Active”.

What about the Activity [4] of the same compound?
The Activity was “Dose-dependent effect”.

What about the Activity [11] of the same compound?
The Activity was “Dose-dependent effect”.

What about the Activity [12] of the same compound?
Its Activity is “Dose-dependent effect”.

And the Activity [13]?
Its Activity is “Dose-dependent effect”.

What about the Activity [14] of the same compound?
The Activity was “Dose-dependent effect”.

What about the Activity [15] of the same compound?
The Activity was “Dose-dependent effect”.

How did the Activity [5] turn out when CC[C@H]1OC(=O)[C@H](C)[C@@H](O[C@H]2C[C@@](C)(OC)[C@@H](O)[C@H](C)O2)[C@H](C)[C@@H](O[C@@H]2O[C@H](C)C[C@H](N(C)C)[C@H]2O)[C@](C)(O)C[C@@H](C)[C@@H]2N[C@@H](COCCOC)O[C@H]([C@H]2C)[C@]1(C)O [DIRITHROMYCIN] was run?
The Activity was “Toxic”.

And the Activity [6]?
The Activity was “inactive”.

And the Activity [7]?
The Activity was “inactive”.

And the Activity [8]?
The Activity was “inactive”.

And the Activity [9]?
Its Activity is “inactive”.
